Assay outcomes deposited in PubChem by several laboratories.
Sampled rows, rich in hits. Any-hit rate of the full collection: about 2.2%.
NR2E3 ag-1 – NR2E3 agonists in two-hybrid cells, primary screen, cell-based, luminescence, CHO-S, Gal4-NCOR/VP16-NR2E3. inhibition of corepressor binding, % at 3.98 µM. AID 602229, 2012. luciferase. 0.35% of 360,000 active;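 active = inhibition above the mean of all tested compounds plus 3 SD, cut at about 70% in these data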;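 note: 0% = DMSO with NR2E3 transfected cells and 100% = cells lacking NR2E3 construct; higher means lower luciferase signal from less NR2E3 corepressor binding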
Target sequence (Q9Y5X4 whole entry, looked up, the tested form may be a part): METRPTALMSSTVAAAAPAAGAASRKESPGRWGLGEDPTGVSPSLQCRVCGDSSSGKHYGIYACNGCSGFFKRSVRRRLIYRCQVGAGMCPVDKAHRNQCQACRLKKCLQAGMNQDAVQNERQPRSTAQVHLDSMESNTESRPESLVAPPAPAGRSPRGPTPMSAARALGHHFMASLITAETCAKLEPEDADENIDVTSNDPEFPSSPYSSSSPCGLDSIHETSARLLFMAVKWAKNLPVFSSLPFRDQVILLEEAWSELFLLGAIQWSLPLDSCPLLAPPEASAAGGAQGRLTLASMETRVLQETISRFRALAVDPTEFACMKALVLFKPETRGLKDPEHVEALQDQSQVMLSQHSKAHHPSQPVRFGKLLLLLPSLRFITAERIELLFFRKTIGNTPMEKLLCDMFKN
NR2E3 ag-2 – inhibitors of NR2E3-RetCOR corepressor binding, primary screen, NR2E3 agonist project, biochemical, TR-FRET, GST-NR2E3, biotin-RetCOR; 0.12% of 320,000 active; Photoreceptor-specific nuclear receptor (Homo sapiens), Q9Y5X4; 1536-well; AID 2300, 2010; inhibition of corepressor binding, % at 4.78 µM;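 active = percent inhibition above the cutoff of mean plus 3 SD of all tested compounds, set per screening campaign, cut at about 20% in these data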;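 note: 0% = DMSO wells and 100% = biotin wells as full block of FRET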
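System: GST-tagged NR2E3 plus biotinylated RetCOR corepressor; Amount: 1.35 nM GST-tagged NR2E3 final; Dosing: single nominal compound dose of 4.8 µM; Schedule: 5 h incubation at 4 °C; Technique: TR-FRET with europium anti-GST and streptavidin-D2, 340 nm excitation; Controls: biotin wells as high control, 0.6% DMSO wells as low control.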
Jurkat NFkB inh – inhibitors of induced NF-kB luciferase reporter, primary screen, TCR NF-kB activation inhibitor project, cell-based, luminescence, uHTS; Jurkat, PMA/ionomycin-induced NF-kB luciferase reporter; inhibition, % at 4 µM; 0.53% of 330,000 active; in the data active = inhibition above about 50%
FGF22 binding – binders of human FGF22 protein, primary screen, FGF22 synaptogenesis inhibitor project, biophysical, thermal shift, single point | Fibroblast growth factor 22 (Homo sapiens), Q9HCT0 | recombinant FGF22 thermal shift, SYPRO orange fluorescence; percent of sucrose octasulfate shift, DMSO zero | activity (Tm shift, normalised), % at 9.99 µM | 1.5% of 340,000 active;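 active = mean Tm shift, scaled 0 neutral to 100 positive control, at about 1.3% or above, every replicate too, limit read from the data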
Target sequence (Q9HCT0 whole entry, looked up): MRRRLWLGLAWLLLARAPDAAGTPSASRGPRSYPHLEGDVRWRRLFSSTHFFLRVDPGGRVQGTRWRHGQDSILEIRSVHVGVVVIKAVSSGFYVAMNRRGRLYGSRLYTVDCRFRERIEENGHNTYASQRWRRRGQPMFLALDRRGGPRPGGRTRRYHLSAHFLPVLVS
miR122 inh – miR-122 Renilla sensor signal increase in Huh7, primary screen, miR-122 inhibitor project, cell-based, single point, plate reader; Huh7 miR-122 Renilla luciferase sensor, 48 h; neutral wells = 0, positive control = 100; activation (reporter increase), % at 12.5 µM; 0.3% of 340,000 active; AID 602342, 2012;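 active = mean replicate activation score at least 90 and every replicate individually at or above 90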;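 note: higher luciferase means less miR-122 activity so hits act as miR-122 inhibitors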
697 NFkB inh – inhibitors of PMA/ionomycin-induced NF-kB reporter, 697 cells, primary screen, B-cell NF-kB inhibitor project, cell-based, luminescence, uHTS | AID 435022, 2010 | inhibition, % at 4 µM | 0.33% of 330,000 active | 697 B-cell NF-kB luciferase reporter, 16 h; in the data active = inhibition above about 35%
697 NFkB conf – PMA/ionomycin-induced NF-kB reporter inhibitors, 697 retest, confirmation, B-cell NF-kB inhibitor project, cell-based, luminescence, single concentration; 35% of 2,000 active; 697 B-cell NF-kB luciferase, 16 h; inhibition, % at 4 µM; AID 449746, 2010; shares compounds with 697 NFkB inh; in the data active = inhibition mostly above about 28%, no sharp cut-off; inactive = mostly below about 22%
* = called active by the depositor; i = inactive; x = no result given; [ ] = dose if it differs, or a comment.

SMILES	NR2E3 ag-1	NR2E3 ag-2	Jurkat NFkB inh	FGF22 binding	miR122 inh	697 NFkB inh	697 NFkB conf
Cc1cc(C)cc(NC(=O)Nc2ccc(NC(=O)c3ccccc3O)cc2)c1	-2	-2	14	0	15	36*	37*
COC(=O)c1cc(-c2c(-c3cc(OC)c(OC)c(OC)c3)noc2C)cc([N+](=O)[O-])c1	7	4	-8	0	0	-7	x
CCC(=O)N1c2ccccc2[C@@H](N(C(C)=O)c2ccccc2)C[C@H]1C	-3	4	5	x	x	51*	38*
Clc1ccccc1OCc1nc(-c2ccccn2)no1	-127	-3	-101	x	-1	-204	x
C[C@@H]1CCCCO[C@H](CN(C)C(=O)c2ccccc2)[C@H](C)CN([C@@H](C)CO)C(=O)c2cc(NS(C)(=O)=O)ccc2O1	x	x	x	-1	7[16.7 µM]	x	x
O=C(N[C@@H]1CC[C@@H](CCNS(=O)(=O)c2ccc(F)cc2)O[C@@H]1CO)c1cccnc1	x	x	x	0	x	x	x
CCCC(=O)Nc1ccc2c(c1)C(=O)N(C)[C@H]1CC[C@@H](CC(=O)N3CCCCC3)O[C@H]1CO2	x	x	x	0	4[16.7 µM]	x	x
CC(C)NC(=O)N(C)C[C@H]1OCCCC[C@@H](C)Oc2ccc(NS(=O)(=O)c3ccc(Cl)cc3)cc2C(=O)N([C@H](C)CO)C[C@H]1C	x	x	x	0	1[16.7 µM]	x	x
COc1cc(-c2nc(S(=O)(=O)c3ccc(C)cc3)c(N3CCOCC3)o2)cc(OC)c1OC	-1	-5	3	x	-7	42*	20
Cc1ccc(C(=O)NC(=S)Nc2ccc(-c3cc4ccccc4oc3=O)cc2)c(C)c1	28	1	10	x	-1	36*	9
COc1cccc(-c2ccc3c(c2)[C@@H]2[C@@H](CCN2C(=O)C2CCOCC2)[C@H](CO)N3)c1	x	x	x	0	-3[16.7 µM]	x	x
CCN(CC)S(=O)(=O)c1ccc(Oc2ccccc2)c(N)c1	18	-5	12	0	8	-1	x
COc1cc(OC)c2c(-c3cccc(-c4ccc(OC)c(F)c4)c3)cc(=O)oc2c1	6	x	x	0	x	-347	-258
CCn1c(CN2CCN(c3ccc(Cl)cc3)CC2)nc2ccccc21	37	1	13	x	-21	46*	51*
c1ccc(C[n+]2cccc3c4ccccc4ccc32)cc1	-16	0	26	x	x	0	x
COc1ccc(-n2c(C)cc(C(=O)CSc3ccc(NC(C)=O)cc3)c2C)cc1	-78	-1	-4	x	7	-33	x
Cc1ccc(C(C)C)c(OCc2ccc(C(=O)N/N=C/c3ccc(O)c(O)c3)cc2)c1	-72	0	31	x	x	-276	-38
COc1ccc(-c2noc(N3CCC(C(=O)Nc4ccc(F)cc4F)CC3)n2)cc1	-20	2	17	0	x	36*	35*
CC1CCN(c2cc(N3CCN(C(=O)c4ccc(F)c(F)c4)CC3)c([N+](=O)[O-])cc2F)CC1	18	-1	21	x	x	38*	18
CN1C(=O)c2cc(NC(=O)Cc3cccs3)ccc2OC[C@@H]2O[C@H](CC(=O)NCC3CCCCC3)CC[C@H]21	x	x	x	0	7[16.7 µM]	x	x
C=CCNC(=O)c1ccc(-c2nc(-c3ccccc3)cs2)cc1	-151	3	-54	x	x	-279	-145
COc1ccc(NS(=O)(=O)c2ccc(Br)cc2)cn1	6	1	3	0	6	11	x
C[C@@H]1CN([C@@H](C)CO)C(=O)c2c(c3ccccc3n2C)-c2ccccc2CO[C@@H]1CN(C)Cc1ccc(C(=O)O)cc1	x	x	x	0	x	x	x
CC(C)NC(=O)N(C)C[C@@H]1Oc2ncc(C#Cc3cccc(F)c3)cc2C(=O)N([C@H](C)CO)C[C@@H]1C	x	x	x	0	-5[16.7 µM]	x	x
COCCN1C(=O)/C(=C/c2ccc(Oc3ccc([N+](=O)[O-])cn3)c(OC)c2)SC1=Nc1ccccc1	-8	3	30	x	-13	50*	24
SMILES	NR2E3 ag-1	NR2E3 ag-2	Jurkat NFkB inh	FGF22 binding	miR122 inh	697 NFkB inh	697 NFkB conf
COc1ccc(C(=O)CCc2ccccc2)c(O)c1	2	1	-28	0	x	-21	x
C[C@@H]1CCCCO[C@@H](CN(C)C(=O)C2CCCCC2)[C@@H](C)CN([C@@H](C)CO)C(=O)c2cc(NC(=O)Nc3cccc4ccccc34)ccc2O1	x	x	x	0	-16[16.7 µM]	x	x
C(=C\c1nc2ccccc2[nH]1)/c1ccccc1	-203	-6	-104	x	54	-442	-296
CCN(CC)CCCN=Cc1c(-c2ccccc2)[nH]n(-c2nc3ccccc3s2)c1=O	-11	1	7	0	x	40*	42*
Cc1cc2nc(-c3ccc(SCC(=O)N4CCc5ccccc54)nc3)[nH]c2cc1C	-42	5	-126	x	-1	-313	-200
Cc1cc(N2C(=O)C(O)=C(C(=O)c3cc4ccccc4o3)C2c2ccc(OC(C)C)cc2)no1 (centres undefined)	-55	11	-18	0	-2	7	x
CCOc1ccc(-c2cc(CCCC(=O)NCCc3ccc(OC)c(OC)c3OC)no2)cc1	17	5	-10	x	-1	37*	10
Cc1noc(C)c1NC(=O)N(C)C[C@H]1OCCCC[C@@H](C)Oc2ccc(NC(=O)CCC(F)(F)F)cc2C(=O)N([C@@H](C)CO)C[C@@H]1C	x	x	x	1	1[16.7 µM]	x	x
Cc1cc(/C=C2\Cc3ccccc3C2=O)c(C)n1-c1ccccc1	-46	-1	-24	0	x	-310	-193
C[C@H]1CN([C@@H](C)CO)C(=O)Cc2cc(NS(C)(=O)=O)ccc2O[C@H]1CN(C)Cc1ccc(Oc2ccccc2)cc1	x	x	x	0	6[16.7 µM]	x	x
COc1cc(SC)ccc1C(=O)Nc1ccc2c(c1)OCO2	-88	x	x	0	12	x	x
O=C(O)C1=C(C(=O)Nc2cc(C(F)(F)F)ccc2Cl)CCCC1	11	4	-3	0	0	37*	6
COc1ccc(C(=O)N=c2nc3ccccn3s2)cc1	-131	2	-83	x	-2	-389	-282
COc1cc(OC)c(-c2c3cc(O)c(=O)cc-3oc3cc(O)c(O)cc23)cc1OC	-17	-3	0	1	x	2	x
COc1ccc(/C=C2\SC(=S)N(CCC(=O)Nc3ccc(O)cc3)C2=O)cc1	6	-2	-2	0	-10	48*	37*
CCN(CC(=O)Nc1c(F)cccc1F)C(=O)c1cc(S(=O)(=O)N(CC)CC)ccc1N1CCCCC1	19	-2	5	0	10	66*	49*
